For nine compounds, Activity and inhibition in vivo results are on record in ChEMBL document CHEMBL1275301, “Antihypertensive activity of newer 1,4-dihydro-5-pyrimidine carboxamides: synthesis and pharmacological evaluation” (2010).

Activity calls are given as the source filed them. The calls are words filed in the database; no cut-off is given here.

Assay [1] concerns Rattus norvegicus. As to the kind of experiment: Antihypertensive activity against DOCA-salt induced hypertension in albino rat assessed as reduction in systolic blood pressure at 10 mg/kg, po up to 360 mins by tail-cuff method. In kind it is functional, organism-based. Set-up: dose 10 mg/kg. The conditions noted are these: Artery. In a few lines:
(§1)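 Rats given DOCA 20 mg/kg s.c. twice weekly in olive oil for 4 weeks, with 1% w/v NaCl as drinking water, reaching systolic 160–180 mm Hg. Rats were trained in restrainer and tail-cuff sessions. Compounds in 0.5% CMC were dosed at 10 mg/kg by oral feeding needle, with vehicle and nifedipine groups. BP was read before dosing and after, with the tail warmed at 37 °C for 2–5 min. Each compound was run three times in one week and readings averaged.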

Assay [2] has as its system Rattus norvegicus. Description: Antihypertensive activity against DOCA-salt induced hypertension in albino rat assessed as reduction in systolic blood pressure at 10 mg/kg, po after 300 mins by tail-cuff method. Type of assay: functional. The conditions noted are these: Artery, 5 h. In a few lines:
as §1

Assay [3] deals with Rattus norvegicus. Description: Antihypertensive activity against DOCA-salt induced hypertension in albino rat assessed as reduction in systolic blood pressure at 10 mg/kg, po after 600 mins by tail-cuff method. To be noted: Artery, 10 h. In kind it is functional. A digest of the protocol: as §1
Assay [4] concerns Rattus norvegicus. Description: Antihypertensive activity against DOCA-salt induced hypertension in albino rat assessed as reduction in systolic blood pressure at 10 mg/kg, po after 15 mins by tail-cuff method. In kind it is functional. The conditions noted are these: Artery, 0.25 h. A digest of the protocol: as §1
Assay [5] relates to Rattus norvegicus. As to the kind of experiment: Antihypertensive activity against DOCA-salt induced hypertension in albino rat assessed as reduction in systolic blood pressure at 10 mg/kg, po after 30 mins by tail-cuff method. In kind it is functional. To be noted: Artery, 0.5 h. A digest of the protocol: as §1
Assay [6] has as its system Rattus norvegicus. Description: Antihypertensive activity against DOCA-salt induced hypertension in albino rat assessed as reduction in systolic blood pressure at 10 mg/kg, po after 720 mins by tail-cuff method. In kind it is functional. The conditions noted are these: Artery, 12 h. In a few lines:
as §1

Assay [7] deals with Rattus norvegicus. As to the kind of experiment: Antihypertensive activity against DOCA-salt induced hypertension in albino rat assessed as reduction in systolic blood pressure at 10 mg/kg, po after 180 mins by tail-cuff method. In kind it is functional. To be noted: Artery, 3 h. A digest of the protocol:
as §1

Assay [8] deals with Rattus norvegicus. Description: Antihypertensive activity against DOCA-salt induced hypertension in albino rat assessed as reduction in systolic blood pressure at 10 mg/kg, po after 900 mins by tail-cuff method. In kind it is functional. The conditions noted are these: Artery, 15 h. A digest of the protocol:
as §1

Assay [9] deals with Rattus norvegicus. Description: Antihypertensive activity against DOCA-salt induced hypertension in albino rat assessed as reduction in systolic blood pressure at 10 mg/kg, po after 360 mins by tail-cuff method. In kind it is functional. The conditions noted are these: Artery, 6 h. In a few lines:
as §1

Assay [10] concerns Rattus norvegicus. As to the kind of experiment: Antihypertensive activity against DOCA-salt induced hypertension in albino rat assessed as reduction in systolic blood pressure at 10 mg/kg, po after 60 mins by tail-cuff method. To be noted: Artery, 1 h. Type of assay: functional. A digest of the protocol:
as §1

The subject of assay [11] is Rattus norvegicus. Description: Antihypertensive activity against DOCA-salt induced hypertension in albino rat assessed as reduction in systolic blood pressure at 10 mg/kg, po after 240 mins by tail-cuff method. Type of assay: functional. To be noted: Artery, 4 h. A digest of the protocol:
as §1

Assay [12] deals with Rattus norvegicus. Description: Antihypertensive activity against DOCA-salt induced hypertension in albino rat assessed as reduction in systolic blood pressure at 10 mg/kg, po after 120 mins by tail-cuff method. To be noted: Artery, 2 h. Type of assay: functional. In a few lines:
as §1

In the case of `CC1=C(C(=O)Nc2ccc(F)cc2)C(c2ccc([N+](=O)[O-])cc2)N=C(SCc2ccc(Cl)cc2)N1` (stereo not drawn), in [1], the result was Active. For the same compound, the inhibition in vivo (usually the percentage by which the read-out fell short of the control) at 10 mg/kg in assay [2] is 37.9%; in assay [3], 28.2%; in [4], 3.6%; in assay [5], 6.7%; in [6], 22.2%; in assay [7], 23.2%. In addition, the inhibition in vivo at 10 mg/kg in assay [8] came out at 16.9%; in [9], 39.7%; in [10], 11.8%; in assay [11], 33.3%; in assay [12] it was 16%.

`COc1ccc(C2N=C(SCc3ccccc3)NC(C)=C2C(=O)Nc2ccc(Br)cc2)cc1` (stereo not drawn): the result in [1] was Active. Besides, the inhibition in vivo at 10 mg/kg is 16.4% in [2]; 11.3% in [3]; 1% in assay [4]; 2.6% in [5]; 7.2% in assay [6]; 10.3% in assay [7]. Moreover, the inhibition in vivo at 10 mg/kg in assay [8] worked out at 5.6%; in assay [9], 18.6%; in assay [10], 5.6%; in [11], 13.3%; in [12], 8.2%.

Turning to `CC1=C(C(=O)Nc2ccc([N+](=O)[O-])cc2)C(c2ccc(Br)cc2)N=C(SCc2ccccc2Cl)N1` (stereo not drawn), the outcome in [1] was Active. For the same compound, the inhibition in vivo at 10 mg/kg in assay [2] was 16.9%; in assay [3], 9.7%; in [4] it was 1.5%; in assay [5], 3.6%; in [6], 6.7%; in [7] it was 11.3%. In addition, the inhibition in vivo at 10 mg/kg came out at 4.1% in assay [8]; 13.9% in assay [9]; 6.7% in [10]; 15.4% in [11]; 7.7% in assay [12].

`COc1ccc(C2N=C(SCc3ccc(F)cc3)NC(C)=C2C(=O)Nc2ccc(Br)cc2)cc1` (stereo not drawn): in [1], the result was Active. For the same compound, the inhibition in vivo at 10 mg/kg worked out at 26.2% in assay [2]; 24.1% in assay [3]; 3.6% in [4]; 6.2% in [5]; 19.1% in assay [6]; 17% in assay [7]. For the same compound, the inhibition in vivo at 10 mg/kg in assay [8] was determined as 15.4%; in assay [9], 33.5%; in assay [10] it was 8.7%; in assay [11], 22.1%; in assay [12] it was 12.9%.

Turning to `COc1ccc(C2N=C(SCc3cccc(Cl)c3)NC(C)=C2C(=O)Nc2ccc(Br)cc2)cc1` (stereo not drawn), in assay [1], the outcome was Active. In addition, the inhibition in vivo at 10 mg/kg in assay [2] worked out at 39%; in assay [3], 32.8%; in assay [4], 3.1%; in assay [5], 7.7%; in assay [6], 26.8%; in [7] it was 27.3%. Further, the inhibition in vivo at 10 mg/kg in assay [8] came to 22.6%; in assay [9], 39.7%; in assay [10], 15.4%; in assay [11], 33.8%; in assay [12], 21.1%.

For the compound `CC1=C(C(=O)Nc2ccc([N+](=O)[O-])cc2)C(c2cccc([N+](=O)[O-])c2)N=C(SCc2cccc(Cl)c2)N1` (stereo not drawn), in [1], the outcome was Active. Further, the inhibition in vivo at 10 mg/kg in assay [2] stood at 21%; in assay [3], 19%; in [4], 2.6%; in assay [5], 4.1%; in assay [6], 12.9%; in [7], 14.9%. Moreover, the inhibition in vivo at 10 mg/kg in [8] was 10.8%; in assay [9], 21.6%; in [10], 8.2%; in assay [11] it was 17.9%; in assay [12], 12.4%.

`COc1ccc(C2N=C(SCc3ccccc3)NC(C)=C2C(=O)Nc2ccc(F)cc2)cc1OC` (stereo not drawn): in assay [1], the result was Active. Further, the inhibition in vivo at 10 mg/kg in [2] was found to be 7.2%; in assay [3] it was 3.1%; in [4] it was 1.5%; in assay [5] it was 3.6%; in assay [6], 1.5%; in [7], 12.9%. For the same compound, the inhibition in vivo at 10 mg/kg is 1% in [8]; 3.6% in assay [9]; 6.2% in [10]; 11.8% in [11]; 8.8% in assay [12].

Take `CC1=C(C(=O)Nc2ccc(Br)cc2)C(c2ccc(Cl)cc2Cl)N=C(SCc2ccccc2)N1` (stereo not drawn): the result in [1] was Active. In addition, the inhibition in vivo at 10 mg/kg in assay [2] came out at 22.1%; in assay [3], 17.4%; in assay [4] it was 1.5%; in assay [5] it was 3.6%; in [6], 11.3%; in [7] it was 13.4%. Besides, the inhibition in vivo at 10 mg/kg in [8] is 8.2%; in [9], 24.2%; in assay [10] it was 6.7%; in assay [11] it was 17.4%; in assay [12] it was 10.3%.

With `CC1=C(C(=O)Nc2ccc([N+](=O)[O-])cc2)C(c2cccc([N+](=O)[O-])c2)N=C(SCc2ccccc2Cl)N1` (stereo not drawn), in [1], the outcome was Active. Further, the inhibition in vivo at 10 mg/kg in assay [2] is 15.9%; in assay [3], 13.3%; in [4] it was 2.1%; in assay [5], 3.6%; in assay [6] it was 11.3%; in assay [7] it was 9.3%. In addition, the inhibition in vivo at 10 mg/kg in [8] was found to be 7.2%; in assay [9], 17.5%; in assay [10], 6.7%; in assay [11], 12.8%; in assay [12], 7.7%.
